Measurements of several laboratories.
Compare with care: the assays were run in different laboratories.
Target: Protein kinase C iota type (PRKCI, Homo sapiens, UniProt P41743)
Tested at: 1 µM
Residues used in one study (P41743 1-596): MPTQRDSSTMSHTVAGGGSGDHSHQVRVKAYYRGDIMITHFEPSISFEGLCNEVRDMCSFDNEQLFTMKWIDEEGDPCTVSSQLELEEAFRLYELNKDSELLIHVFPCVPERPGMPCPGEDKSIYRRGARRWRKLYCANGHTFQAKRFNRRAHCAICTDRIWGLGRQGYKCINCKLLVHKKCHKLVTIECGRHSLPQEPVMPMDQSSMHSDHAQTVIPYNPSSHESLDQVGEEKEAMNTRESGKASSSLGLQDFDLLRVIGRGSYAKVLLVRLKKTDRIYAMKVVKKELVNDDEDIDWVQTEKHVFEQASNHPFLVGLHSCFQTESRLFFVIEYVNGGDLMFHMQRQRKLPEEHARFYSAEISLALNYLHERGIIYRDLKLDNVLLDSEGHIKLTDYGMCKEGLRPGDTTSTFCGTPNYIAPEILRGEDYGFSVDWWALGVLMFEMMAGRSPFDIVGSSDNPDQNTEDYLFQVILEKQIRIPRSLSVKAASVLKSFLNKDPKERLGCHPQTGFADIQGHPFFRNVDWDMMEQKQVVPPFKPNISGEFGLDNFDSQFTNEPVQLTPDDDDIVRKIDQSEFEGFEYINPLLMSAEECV

Structure (SMILES) | read-out | technique | remaining binding [%]
CNC(=O)[C@@H]1CC[C@@H](n2c(-c3ccc4cnccc4c3)nc3ccc(C(=O)NCc4cccc(C(N)=O)c4)cc32)C1 | binding | competition with immobilised ligand | 97
O=C(NCCCN1CCOCC1)c1ccc(Nc2nccc(-c3cc4ccccc4s3)n2)cc1 | binding | competition with immobilised ligand | 87
CN([C@@H]1CCc2c(CC(=O)O)c3cc(S(C)(=O)=O)ccc3n2C1)S(=O)(=O)c1ccc(F)cc1 | cell-free assay | competition with immobilised ligand | 100
CC1CCCN1c1nccc(-c2cnn3ncccc23)n1 (centres unmarked) | binding | – | 100
COc1cnc(Nc2cccc(S(N)(=O)=O)c2)nc1N1CCN(c2ccccc2)CC1 | binding | competition with immobilised ligand | 95
N#Cc1ccc(Nc2ccc3[nH]c(=O)[nH]c3c2)c(Cl)c1 | cell-free assay | competition with immobilised ligand | 86
O=C(Nc1c[nH]nc1C(=O)NC1CCNCC1)c1cc(F)cc(F)c1 | binding | competition with immobilised ligand | 84
Cc1c(NC(=O)c2cc(C(N)=O)nc3cc(F)ccc23)c(C(F)(F)F)nn1Cc1ccc(C(C)(C)C)cc1 | cell-free assay | competition with immobilised ligand | 98
N[C@H]1CCN(c2nccc(-c3cnn4ncccc34)n2)C1 | binding | – | 37
CN([C@@H]1CCc2c(CC(=O)O)c3ccccc3n2C1)S(=O)(=O)c1ccc(F)cc1 | cell-free assay | competition with immobilised ligand | 100
C=CC(=O)N1CCC(C(=O)NCC(=O)N2CCN(c3nc(-c4cnc(N)nc4C(F)F)nc(N4CCOCC4)n3)CC2)CC1 | binding | competition with immobilised ligand | 95
O=C(NCCCN1CCOCC1)c1ccc(Nc2ncc(Cl)c(-c3ccc(Cl)s3)n2)cc1 | binding | competition with immobilised ligand | 98
CN(CCCC(F)(F)F)c1nccc(-c2cnn3ncccc23)n1 | binding | – | 100
COc1ccc2c(c1)O[C@@H](c1ccc(OC)c(OC)c1)C[C@H]2NC(=O)C1(c2ccc3c(c2)OC(F)(F)O3)CC1 | cell-free assay | competition with immobilised ligand | 92
CN(C)c1nccc(-c2cnc3ncccn23)n1 | binding | – | 72
O=C(Nc1cccnn1)N1CC(C/C=C/c2cncc(Oc3ccc(C(F)(F)F)cn3)n2)C1 | cell-free assay | competition with immobilised ligand | 96
COc1ccnn2ncc(-c3ccnc(N(C)C)n3)c12 | binding | – | 74
O=C(c1ccc(Nc2nccc(-c3cc4ccccc4s3)n2)cc1)N1CCC(N2CCCC2)CC1 | binding | competition with immobilised ligand | 54
C[C@@H]1CCN(c2nccc(-c3cnn4ncccc34)n2)C1 | binding | – | 64
CCN1CCN(Cc2ccc(C(=O)Nc3ccc(C)c(Oc4ccc5c(c4)CC(=O)N5)c3)cc2C(F)(F)F)CC1 | binding | competition with immobilised ligand | 100
